# Screen size: about 200,000 compounds; about 2,000 (1%) were called active.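 How the source made its calls: active means inhibition above the campaign mean inhibition of all tested compounds plus 3 SD (cut at about 20% in these data); inactive means the rest.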 For the sample, actives were picked, then their nearest neighbours and some compounds at random.
# Molecular target: Neuropeptide Y receptor type 1 (Homo sapiens) (UniProt P25929)
# Test: blockers of human neuropeptide Y Y1 receptor – cell-based, primary screen (AID 1040);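 further: 0% = DMSO wells given NPY plus isoproterenol and 100% = isoproterenol alone without NPY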
# Details: HEK293-CNG Y1 cells, membrane potential fluorescence; at 3.6 µM; stronger effect = higher value; NPY at EC95, then isoproterenol
# Procedure, shortened: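 Material: HEK293 cells co-expressing NPY Y1 receptor and cyclic-nucleotide gated channel. Timing: compound incubation 1 h at room temperature, readout 45 min post-stimulation. Signal: fluorescence, membrane potential probe.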
# Chain of Neuropeptide Y receptor type 1 (Homo sapiens) (P25929 whole entry, looked up): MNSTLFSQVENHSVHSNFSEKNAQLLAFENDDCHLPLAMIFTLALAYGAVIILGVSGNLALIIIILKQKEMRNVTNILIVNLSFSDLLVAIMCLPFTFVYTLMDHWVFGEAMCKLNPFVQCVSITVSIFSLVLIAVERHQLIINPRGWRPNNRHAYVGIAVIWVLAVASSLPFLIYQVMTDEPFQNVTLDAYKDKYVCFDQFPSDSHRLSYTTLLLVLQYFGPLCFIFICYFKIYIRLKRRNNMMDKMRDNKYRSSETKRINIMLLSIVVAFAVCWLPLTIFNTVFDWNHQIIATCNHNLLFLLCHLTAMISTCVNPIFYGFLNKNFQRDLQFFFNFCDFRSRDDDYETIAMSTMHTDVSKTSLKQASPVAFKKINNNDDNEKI
row,Compound,inhibition
1,NNC(=O)c1cnn(-c2ccccc2)c1C(F)(F)F,3.72% (inactive)
2,O=C(NCc1ccco1)c1ccc(NS(=O)(=O)c2cccc([N+](=O)[O-])c2)cc1,-0.88% (inactive)
3,CC(C)Cn1cnc2c1c(=O)n(CC(O)c1ccccc1)c(=O)n2CC(C)C (stereo unspecified),20.6% (active)
4,COc1ccc(-c2[nH]nc(-c3ccccc3)c2-c2nc3ccccc3[nH]2)cc1,20.3% (active)
5,Cc1ccc(-n2nc3cc(C)c(NC(=O)c4cccnc4)cc3n2)cc1,-4.27% (inactive)
6,O=C(C1CCCN1S(=O)(=O)c1ccc(Br)cc1)N1CCOCC1 (stereo unspecified),-0.15% (inactive)
7,Cc1cc(C)c(NC(=O)C[N+](C)(C)CC(O)COc2cccc3ccccc23)c(C)c1 (stereo unspecified),-12.8% (inactive)
8,N=c1c2c(-c3ccccc3)c(-c3ccccc3)oc2ncn1Cc1ccco1,25.5% (active)
9,O=C(NCCCN1CCOCC1)c1cnn2c(-c3ccccc3)cc(-c3ccccc3)nc12,30.1% (active)
10,CCOC(=O)c1nn(-c2cccc(C)c2)cc1C(=O)c1ccccc1,22% (active)
11,Cc1cccc2cc(CN(Cc3cccs3)C(=S)NCc3ccco3)c(=O)[nH]c12,-4.05% (inactive)
12,O=C(Nc1ccncc1)c1cc2ccccc2o1,-5.2% (inactive)
13,COc1ccc(-n2nc(C(=O)Nc3cc(OC)c(OC)c(OC)c3)c3ccccc3c2=O)c(OC)c1,1.85% (inactive)
14,CC(=O)c1cc(-c2ccccc2)n(CCC(=O)NC2CCCCCC2)c1C,2.33% (inactive)
15,CS/C(=C\[N+](=O)[O-])Nc1ccc(C)cc1,10.6% (inactive)
16,COc1ccc2[nH]c3c(=O)n(Cc4ccco4)cnc3c2c1,1.7% (inactive)
17,Cc1ccnc(NC(=O)CCC(=O)N(CC(=O)NCc2ccccc2)Cc2ccco2)c1,2.07% (inactive)
18,CCCS(=O)(=O)N1CCCC(C(=O)N2CCN(c3ccccc3)CC2)C1 (stereo unspecified),0.57% (inactive)
19,O=C(Cc1coc2ccc3ccccc3c12)NCc1cccs1,1.1% (inactive)
20,COc1ccc(C(c2nnnn2C2CCCCC2)N2CCN(c3ccccc3F)CC2)cc1 (stereo unspecified),23.3% (active)
21,CCC(c1nnnn1C1CCCC1)N(Cc1cccs1)Cc1cc2cccc(C)c2[nH]c1=O (stereo unspecified),20.4% (active)
22,OCCC1CN(Cc2cccc(OC3CCCC3)c2)CCN1Cc1ccsc1 (stereo unspecified),7.81% (inactive)
23,O=C(O)/C=C/c1cn(-c2ccccc2)nc1-c1cccs1,3.05% (inactive)
24,CCSC1=NCCN1S(=O)(=O)c1ccc(F)cc1,-1.87% (inactive)

row,Compound,inhibition
1,Cc1nc(-c2ccccc2)cn2c1nc1ccccc12,5.56% (inactive)
2,Fc1ccc2nc(-c3ccccc3)nc(SCc3nnc(-c4ccccc4)o3)c2c1,2.58% (inactive)
3,N#Cc1c(N)nc2c3c(sc(=N)c2c1N)NC(=O)CC3c1ccccc1Cl (stereo unspecified),1.18% (inactive)
4,COC(=O)Nc1sc2nc(C)cc(C)c2c1-n1cccc1,0.35% (inactive)
5,COc1cc2c(cc1/C=C1/NC(=O)N(c3ccccc3)C1=O)OCO2,6.09% (inactive)
6,COc1ccccc1Nc1ncnc2c1oc1ccccc12,21.3% (active)
7,CC(=O)NCCC(=O)Nc1nc(C)c(Cc2ccc3c(c2)OCO3)s1,3.53% (inactive)
8,O=C(O)CSc1nccn1-c1cccc(Cl)c1,7.38% (inactive)
9,CCC1(C)Cc2c(sc3nc(SC)nc(N)c23)CO1 (stereo unspecified),-1.88% (inactive)
10,COc1ccc(-c2cc(-c3ccc(N)cc3)nc(N)c2C#N)cc1OC,7.06% (inactive)
11,CN(C)CCNC(=O)Cc1ccc([N+](=O)[O-])cc1,-2.56% (inactive)
12,CCC1(CC)NC(=O)N(CC(=O)OCC(=O)NC(=O)c2ccccc2)C1=O,1.96% (inactive)
13,CC(Oc1ccc(Br)cc1Br)C(=O)NC1CCCC1 (stereo unspecified),7.12% (inactive)
14,CC(NC(=O)COC(=O)c1ccc(Cl)cc1O)c1ccc(F)cc1 (stereo unspecified),-0.49% (inactive)
15,CC(C)(C)NCc1cc(Br)ccc1OC1CCCC1,37.7% (active)
16,COc1ccc(NC(=O)CSc2nc(N)c(-c3ccccc3)c(=O)[nH]2)cc1,7.14% (inactive)
17,CC1CCc2c(sc3nc4n(c(=O)c23)CCS4)C1 (stereo unspecified),-3.28% (inactive)
18,c1ccc(-c2oc3ncnc(N4CCOCC4)c3c2-c2ccccc2)cc1,4.24% (inactive)
19,CCCCCCC(=O)Nc1nc(C)c(-c2csc(Nc3cc(Cl)ccc3OC)n2)s1,11.2% (inactive)
20,CC(=O)c1ccc(NC(=O)c2ccc3c(Cl)c4c(nc3c2)CCCC4)cc1,-4.67% (inactive)
21,CCC(C)[C@@H](C(=O)N1CCNCC1)n1cc(CCCCN)nn1 (stereo partly specified),1.85% (inactive)
22,COC(=O)c1ccc(C(NC(=O)OCc2ccccc2)/C(C)=C/[C@@H](C)C(=O)NCc2ccc(OC)c(OC)c2)cc1 (stereo partly specified),21.5% (active)
23,OC(COc1ccc(CN2CCSCC2)cc1)CN1CCCCC1 (stereo unspecified),6.88% (inactive)
24,O=C1c2cccc3cccc(c23)C(=O)N1CCCCCc1n[nH]c(=S)o1,5.39% (inactive)

row,Compound,inhibition
1,CN(C(=O)COc1ccccc1)c1nnc(-c2ccncc2)s1,7.86% (inactive)
2,COC(=O)C1=C(Nc2ccc(OC)cc2)C=C(C)C(C(=O)OC)C1c1ccc(C)cc1 (stereo unspecified),14.2% (inactive)
3,O=C(Nc1ccc(N2C(=O)c3cccc4cccc(c34)C2=O)cc1)c1ccc(N2CCCCC2)c([N+](=O)[O-])c1,-0.12% (inactive)
4,CCOC(=O)c1cccnc1NC(=O)c1ccncc1,-1.05% (inactive)
5,O=S(=O)(Cc1ccccc1)c1nc2ccccc2n1Cc1ccccn1,-1.06% (inactive)
6,COc1cc(SC)ccc1C(=O)Nc1cc(C)ccn1,4.33% (inactive)
7,CCCCn1c(CN2CCN(CCO)CC2)nc2ccccc21,6.52% (inactive)
8,COc1ccc(C2CC(=O)Nc3sc(=N)c4c(N)c(C#N)c(N)nc4c32)cc1OC (stereo unspecified),60.1% (active)
9,Cc1nc([N+](=O)[O-])c(NCCCO)n1Cc1ccccc1,-2.13% (inactive)
10,COc1ccc(F)cc1C(=O)C1CCCN(C(=O)CCc2ccccn2)C1 (stereo unspecified),6.35% (inactive)
11,COc1ccc(C(=O)NC(Cc2ccc(OC(=O)c3ccc(OC)cc3)cc2)C(=O)O)cc1 (stereo unspecified),3.87% (inactive)
12,CC(=O)OC(C)C[N+](C)(C)C (stereo unspecified),25.2% (active)
13,CCC(=O)Nc1ccc(S(=O)(=O)NCC2CCCO2)cc1 (stereo unspecified),-5.94% (inactive)
14,CCN(CC)S(=O)(=O)c1ccc(Cl)c(NC(=O)c2ccncc2)c1,1.54% (inactive)
15,COc1ccc(/C(=N\O)c2nccc3cc(OC)c(OC)cc23)cc1OC,5.85% (inactive)
16,O=C(CN1C(=O)NC2(CCCC2)C1=O)NCC1CCCO1 (stereo unspecified),-1.75% (inactive)
17,COC(=O)c1cc(C(=O)CSc2nc(C)cc(C)n2)ccc1O,-2.7% (inactive)
18,CCOC(=O)Nc1ccccc1N1C(=O)c2ccccc2C1=O,-3.15% (inactive)
19,CCc1ccccc1NC(=O)CN(C)C(=O)COc1ccc(C)nc1[N+](=O)[O-],-0.59% (inactive)
20,CCOC1CCCCC1NS(=O)(=O)c1ccc(Cl)cc1 (stereo unspecified),21.4% (active)
21,Cc1c(Cl)c([N+](=O)[O-])nn1CC(=O)NCC1CCCO1 (stereo unspecified),-5.55% (inactive)
22,Cc1cccc(N2CCC(NCc3c(C(=O)N4CCCCC4)nc4c(C)cccn34)CC2)c1,11% (inactive)
23,Cc1ccc(S(=O)(=O)/N=C(\N)c2ccc(F)cc2)cc1,-5.62% (inactive)
24,CCOC(=O)c1cn(Cc2cccc(C)c2)nn1,-0.81% (inactive)

row,Compound,inhibition
1,CCN1CCN(CCNC(=O)c2ccc(/C=C3/Sc4ccccc4N(Cc4cccc(C)c4)C3=O)cc2)CC1,23.1% (active)
2,COc1ccc(C)c(Cn2c(-c3nonc3N)nc3ccccc32)c1,20.2% (active)
3,Clc1ccc(-c2cc(COc3ccccc3)no2)cc1Cl,5% (inactive)
4,c1ccc2[nH]c(-c3nc4ccccc4[nH]3)nc2c1,0.38% (inactive)
5,CCC(=O)c1c[nH]c(C(=O)NCC2CCCO2)c1 (stereo unspecified),55.6% (active)
6,Cc1cc2c(c(=O)n1C)C(C(C)C)C(C#N)=C(N)O2 (stereo unspecified),9.44% (inactive)
7,COc1ccc(OC)c(CNC(=O)C2CCCN(c3nc4ccccc4o3)C2)c1 (stereo unspecified),7.8% (inactive)
8,CC(=O)c1c(C)[nH]c(C(=O)COC(=O)c2cccc(S(=O)(=O)N(C)c3ccccc3)c2)c1C,2.37% (inactive)
9,Cc1ccccc1NC(=O)NC1(C(=O)N2CCCC2)CCCCC1,0.5% (inactive)
10,CCCn1c(C(O)c2cc(OC)ccc2OC)nc2ccccc21 (stereo unspecified),6.38% (inactive)
11,Oc1ccc(-c2[nH]ncc2-c2nc3ccccc3s2)c(O)c1,62.6% (active)
12,CS(=O)(=O)N(CC(=O)N1CCCC1)Cc1ccccc1,1.29% (inactive)
13,O=C(CCc1nnc(CCCCc2ccccc2)o1)NC(c1cccnc1)C(F)(F)F (stereo unspecified),3.83% (inactive)
14,CN1CCNC(=O)C1CC(=O)NCCC1=CCCCC1 (stereo unspecified),1.21% (inactive)
15,CC(C)C(c1nnnn1C1CCCC1)N1CCN(c2ccccc2F)CC1 (stereo unspecified),10.8% (inactive)
16,CC1CCN(S(=O)(=O)c2ccc3ncn(CC(=O)N(C)C4CCCCC4)c(=O)c3c2)CC1,4.79% (inactive)
17,Cc1ccc(C(=O)N/C(=C/c2ccc(-c3cccc([N+](=O)[O-])c3)o2)C(=O)NCCCN(C)C)cc1,27.8% (active)
18,CCOC(=O)C1CCN(CCC(=O)Nc2cccc(C)c2)CC1,-5.31% (inactive)
19,CC(NC(=S)NC1CCCCC1)C(c1ccccc1)N1CCOCC1 (stereo unspecified),0.27% (inactive)
20,CC(C)N(C(=O)CSc1nc(COc2ccccc2)nc2ccccc12)C(C)C,3.31% (inactive)
21,COc1ccc(/C=N/NC(=O)Cn2cc(C(F)(F)F)ccc2=O)cc1,0.12% (inactive)
22,O=C(CC1CCCCC1)Nc1c2c(nn1-c1ccc(F)cc1)CS(=O)(=O)C2,46.3% (active)
23,CCNC(=O)COC(=O)/C=C/c1c(C)nn(Cc2cccc(OC)c2)c1Cl,9.4% (inactive)
24,OCC1(Cc2ccccc2)CCN(Cc2cc3ccccc3o2)CC1,9.75% (inactive)

# From PubChem BioAssay AID1040 (The Scripps Research Institute Molecular Screening Center, 2008)
